ChEMBL document CHEMBL1287788, “2-aminohydroxamic acid derivatives as inhibitors of Bacillus cereus phosphatidylcholine preferred phospholipase C PC-PLC(Bc)” (Bioorg Med Chem, 2010)

What was measured:
[1] = Critical micelle concentration of the compound; type: physicochemical
[2] = Cytotoxicity against human A549 cells after 24 hrs by MTT assay; type: cell-based; conditions: read-out: LD50
[3] = target: T1, Phospholipase C (Bacillus cereus, UniProt P09598); assay: Uncompetitive inhibition of Bacillus cereus phosphatidylcholine preferred phospholipase C by Dixon plot analysis
T1 sequence (P09598 whole entry): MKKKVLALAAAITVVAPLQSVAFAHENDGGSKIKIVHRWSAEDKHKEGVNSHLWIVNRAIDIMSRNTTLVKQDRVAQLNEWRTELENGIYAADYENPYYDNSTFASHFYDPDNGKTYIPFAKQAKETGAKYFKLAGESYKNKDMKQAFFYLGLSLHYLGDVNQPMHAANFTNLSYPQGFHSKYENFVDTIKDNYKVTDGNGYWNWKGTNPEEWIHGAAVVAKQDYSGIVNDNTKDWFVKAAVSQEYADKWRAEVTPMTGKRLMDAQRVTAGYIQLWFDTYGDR

[4] = target: T1, Phospholipase C; assay: Inhibition of Bacillus cereus phosphatidylcholine preferred phospholipase C after 100 seconds
Outline: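 Bacillus cereus PC-PLC activity measured by a coupled read-out: phosphorylcholine released by the enzyme is hydrolysed by alkaline phosphatase, and the freed phosphate ions are quantified. Substrate was 1,2-di-n-hexanoyl-sn-glycero-3-phosphocholine at 2 mM final, below its CMC of 11.1 mM. Compound CMC values were determined so the assay ran under non-micellar conditions.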

[5] = target: T1, Phospholipase C; assay: Mixed-type inhibition of Bacillus cereus phosphatidylcholine preferred phospholipase C by Dixon plot analysis
[6] = target: T2, Phospholipase C (Bacillus cereus) (UniProt P09598); assay: Irreversible inhibition of Bacillus cereus phosphatidylcholine preferred phospholipase C assessed as residual activity after 10 mins
T2 sequence (whole entry): T1 sequence (P09598 whole entry)

[7] = target: T1, Phospholipase C; assay: Non-competitive inhibition of Bacillus cereus phosphatidylcholine preferred phospholipase C by Dixon plot analysis

SMILES	CMC [1] [µM]	CC50 at 24 h [2] [µM]	Ki [3] [µM]	IC50 [4] [µM]	Ki [5] [µM]	Activity [6] [%]	Ki [7] [µM]
CCCCCCCCCCCCCCCCCCC(NC(=O)OC(C)(C)C)C(=O)N(CC[N+](C)(C)C)OCc1ccccc1.[I-] (centres undefined)	75	25.1	–	–	–	–	–
CCCCCCCCCCC(N)C(=O)N(O)CC[N+](C)(C)C.Cl.[Cl-] (centres undefined)	> 500	> 100	12	40	–	–	–
CCCCCCCCCCC(NC(=O)OC(C)(C)C)C(=O)N(CCC[N+](C)(C)C)OCc1ccccc1.[I-] (centres undefined)	40	17	–	–	2.5	–	–
CCCCCCCCCCC(N)C(=O)N(CCC[N+](C)(C)C)OCc1ccccc1.Cl.[Cl-] (centres undefined)	141	43.4	–	50	–	–	–
CCCCCCC(N)C(=O)N(CCC[N+](C)(C)C)OCc1ccccc1.Cl.[Cl-] (centres undefined)	210	> 100	–	100	–	–	–
CCCCCCC(NC(=O)OC(C)(C)C)C(=O)N(CCCN(C)C)OCc1ccccc1 (centres undefined)	75	21	–	77	–	–	–
CCCCCCCCCCCCCCC(N)C(=O)N(CC[N+](C)(C)C)OCc1ccccc1.Cl.[Cl-] (centres undefined)	90	75.3	–	4	–	–	–
CCCCCCCCCCC(N)C(=O)N(O)CCCN(C)C.Cl.Cl (centres undefined)	79	40	–	100	–	–	–
CCCCCCCCCCC(N)C(=O)N(O)CCC[N+](C)(C)C.Cl.[Cl-] (centres undefined)	97	> 100	–	58	26	–	–
CCCCCCCCCCC(N)C(=O)N(CCCN(C)C)OCc1ccccc1.Cl.Cl (centres undefined)	8	7	–	32	–	–	–
CCCCCCCCCCCCCCCCCCC(N)C(=O)N(O)CC[N+](C)(C)C.Cl.[Cl-] (centres undefined)	50	52.7	–	4	–	–	–
CCCCCCC(NC(=O)OC(C)(C)C)C(=O)N(CCC[N+](C)(C)C)OCc1ccccc1.[I-] (centres undefined)	221	> 100	–	78	–	–	–
CCCCCCC(NC(=O)OC(C)(C)C)C(=O)N(CC[N+](C)(C)C)OCc1ccccc1.[I-] (centres undefined)	> 500	> 100	–	56	–	–	–
CCCCCCCCCCC(NC(=O)OC(C)(C)C)C(=O)N(CC[N+](C)(C)C)OCc1ccccc1.[I-] (centres undefined)	> 500	28.2	–	5	–	–	–
CCCCCCCCCCCCCCCCCCC(N)C(=O)N(CC[N+](C)(C)C)OCc1ccccc1.Cl.[Cl-] (centres undefined)	10	29	–	4	–	–	–
CCCCCCC(N)C(=O)N(CCCN(C)C)OCc1ccccc1.Cl.Cl (centres undefined)	158	> 100	–	> 500	–	–	–
CCCCCCCCCCC(N)C(=O)N(CC[N+](C)(C)C)OCc1ccccc1.Cl.[Cl-] (centres undefined)	> 500	76.1	–	10	–	–	–
CCCCCCC(N)C(=O)N(O)CCC[N+](C)(C)C.Cl.[Cl-] (centres undefined)	> 500	> 100	–	> 500	–	–	–
CCCCCCC(N)C(=O)N(O)CC[N+](C)(C)C.Cl.[Cl-] (centres undefined)	> 500	> 100	–	500	–	–	–
CCCCCCCCCCCCCCC(NC(=O)OC(C)(C)C)C(=O)N(CC[N+](C)(C)C)OCc1ccccc1.[I-] (centres undefined)	> 500	27.6	–	–	–	100	–
CCCCCCCCCCC(NC(=O)OC(C)(C)C)C(=O)N(CCCN(C)C)OCc1ccccc1 (centres undefined)	10	6	–	8	–	–	2.5
CCCCCCC(N)C(=O)N(O)CCCN(C)C.Cl.Cl (centres undefined)	> 500	> 100	–	> 500	–	–	–
CCCCCCC(N)C(=O)N(CC[N+](C)(C)C)OCc1ccccc1.Cl.[Cl-] (centres undefined)	> 500	> 100	–	> 500	–	–	–
CCCCCCCCCCCCCCC(N)C(=O)N(O)CC[N+](C)(C)C.Cl.[Cl-] (centres undefined)	120	100	–	2	–	–	–
